Test results as given in ChEMBL document CHEMBL1152875, “Synthesis and optimization of arylsulfonylpiperazines as a novel class of inhibitors of 11 beta-hydroxysteroid dehydrogenase type 1 (11 beta-HSD1)” (Bioorg Med Chem Lett, 2009).
pIC50: −log10 of the molar value. ≈ marks a conversion by molar mass, not a printed value.

What was measured:
[1] = Metabolic stability in rat liver S9 fraction assessed as compound remaining after 60 mins; format: ADME, subcellular; settings: read-out: Activity
[2] = Solubility at pH 5.0; format: physicochemical; settings: buffer
[3] = AUC in rat at 2 mg/kg, po; format: ADME, organism-based; parameters: dose 2 mg/kg, route oral; settings: plasma
[4] = Plasma concentration in cynomolgus monkey at 0.4 mg/kg, po after 2 hrs; format: ADME, organism-based, Macaca fascicularis; parameters: dose 0.4 mg/kg, route oral
Summary of the method: (§1)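 Cynomolgus monkeys were given single oral doses of 0.4, 2 or 10 mg/kg in 1% methylcellulose plus 1% Tween 80 in sterile water, with 3 animals per dose group and a vehicle group of 4. Plasma and mesenteric fat were collected 2 h post-dose. Compound level in each matrix was measured by LC/MS/MS.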

[5] = Plasma concentration in cynomolgus monkey at 2 mg/kg, po after 2 hrs; format: ADME, organism-based, Macaca fascicularis; parameters: dose 2 mg/kg, route oral; summary of the method: as §1
[6] = Plasma concentration in cynomolgus monkey at 10 mg/kg, po after 2 hrs; format: ADME, organism-based, Macaca fascicularis; parameters: dose 10 mg/kg, route oral; summary of the method: as §1
[7] = Drug level in mesenteric fat tissue of cynomolgus monkey at 0.4 mg/kg, po after 2 hrs; format: ADME, organism-based, Macaca fascicularis, Adipose tissue; parameters: dose 0.4 mg/kg, route oral; settings: read-out: Drug uptake; summary of the method: as §1
[8] = Drug level in mesenteric fat tissue of cynomolgus monkey at 2 mg/kg, po after 2 hrs; format: ADME, organism-based, Macaca fascicularis, Adipose tissue; parameters: dose 2 mg/kg, route oral; settings: read-out: Drug uptake; summary of the method: as §1
[9] = Drug level in mesenteric fat tissue of cynomolgus monkey at 10 mg/kg, po after 2 hrs; format: ADME, organism-based, Macaca fascicularis, Adipose tissue; parameters: dose 10 mg/kg, route oral; settings: read-out: Drug uptake; summary of the method: as §1
[10] = Oral bioavailability in rat; format: ADME, organism-based; settings: in vivo
[11] = Clearance in rat; format: ADME, organism-based; settings: in vivo
[12] = biological target: Cytochrome P450 3A4 (Homo sapiens, UniProt P08684)
[13] = biological target: Voltage-gated inwardly rectifying potassium channel KCNH2 (Homo sapiens, UniProt Q12809)
Sequence of Voltage-gated inwardly rectifying potassium channel KCNH2 (Q12809 whole entry): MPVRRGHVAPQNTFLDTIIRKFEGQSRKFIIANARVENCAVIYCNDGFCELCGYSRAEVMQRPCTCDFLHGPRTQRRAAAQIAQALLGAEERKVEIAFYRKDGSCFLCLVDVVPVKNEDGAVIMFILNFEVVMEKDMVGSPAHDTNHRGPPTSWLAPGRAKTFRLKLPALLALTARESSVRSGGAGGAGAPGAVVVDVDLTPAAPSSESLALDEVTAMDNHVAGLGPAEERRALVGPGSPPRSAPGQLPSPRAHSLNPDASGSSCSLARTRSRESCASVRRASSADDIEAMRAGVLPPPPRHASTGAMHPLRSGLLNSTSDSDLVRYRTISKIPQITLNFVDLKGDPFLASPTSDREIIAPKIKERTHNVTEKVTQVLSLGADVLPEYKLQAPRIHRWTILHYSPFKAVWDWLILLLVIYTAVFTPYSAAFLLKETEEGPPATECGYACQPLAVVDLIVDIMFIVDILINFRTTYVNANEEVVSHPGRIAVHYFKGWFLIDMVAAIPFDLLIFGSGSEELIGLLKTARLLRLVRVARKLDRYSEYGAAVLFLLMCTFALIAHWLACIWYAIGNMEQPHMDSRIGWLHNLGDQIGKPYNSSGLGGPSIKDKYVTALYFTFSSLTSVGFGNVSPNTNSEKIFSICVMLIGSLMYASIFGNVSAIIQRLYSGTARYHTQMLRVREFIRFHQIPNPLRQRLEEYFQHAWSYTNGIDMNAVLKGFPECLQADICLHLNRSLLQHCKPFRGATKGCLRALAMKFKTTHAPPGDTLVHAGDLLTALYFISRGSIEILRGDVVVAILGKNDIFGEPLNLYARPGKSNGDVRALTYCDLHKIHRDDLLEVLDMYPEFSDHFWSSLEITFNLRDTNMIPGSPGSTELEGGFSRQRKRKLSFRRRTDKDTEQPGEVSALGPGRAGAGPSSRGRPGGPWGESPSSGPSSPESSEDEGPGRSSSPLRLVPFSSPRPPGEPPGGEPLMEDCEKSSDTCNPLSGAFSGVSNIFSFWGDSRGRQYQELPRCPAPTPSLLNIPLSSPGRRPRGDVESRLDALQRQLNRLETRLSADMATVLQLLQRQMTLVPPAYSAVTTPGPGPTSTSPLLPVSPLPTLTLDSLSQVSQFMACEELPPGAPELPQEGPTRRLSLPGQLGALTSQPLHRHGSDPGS

Sequence of Cytochrome P450 3A4 (P08684 whole entry): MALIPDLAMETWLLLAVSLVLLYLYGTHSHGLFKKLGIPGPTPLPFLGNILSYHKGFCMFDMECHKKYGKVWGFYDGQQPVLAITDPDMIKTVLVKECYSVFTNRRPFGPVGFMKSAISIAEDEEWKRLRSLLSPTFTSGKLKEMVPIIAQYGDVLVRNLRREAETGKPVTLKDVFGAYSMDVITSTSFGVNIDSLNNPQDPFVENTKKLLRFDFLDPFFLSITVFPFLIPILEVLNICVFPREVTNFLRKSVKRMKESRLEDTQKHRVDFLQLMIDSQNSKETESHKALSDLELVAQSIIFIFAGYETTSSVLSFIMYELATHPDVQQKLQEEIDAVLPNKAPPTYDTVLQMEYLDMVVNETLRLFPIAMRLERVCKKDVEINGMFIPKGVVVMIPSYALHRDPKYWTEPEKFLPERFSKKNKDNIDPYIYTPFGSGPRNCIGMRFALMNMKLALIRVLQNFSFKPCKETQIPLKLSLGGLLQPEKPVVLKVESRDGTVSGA

Row | remaining at 1 h [1] | solubility [2] | Compound | other results
1 | 67% |  | C[C@@H]1CN(CCc2cccnc2)CCN1S(=O)(=O)c1ccc(C(C)(O)C(F)(F)F)cc1 (stereo not given in full) | 
2 |  | 21.8 µg/mL (≈ 54.3 µM) | C[C@@H]1CN(CCc2ccncc2)CCN1S(=O)(=O)c1ccc(C(C)(C)C)cc1 | 
3 |  | 20.8 µg/mL (≈ 51.8 µM) | CC(c1ccncc1)N1CCN(S(=O)(=O)c2ccc(C(C)(C)C)cc2)[C@H](C)C1 (stereo not given in full) | 
4 | 59% |  | C[C@@H]1CN(CCc2ccncc2)CCN1S(=O)(=O)c1ccc(C(C)(O)C(F)(F)F)cc1 (stereo not given in full) | 
5 |  | 39 µg/mL (≈ 93.8 µM) | C[C@@H]1CN(CCCc2ccncc2)CCN1S(=O)(=O)c1ccc(C(C)(C)C)cc1 | 
6 |  |  | C[C@@H]1CN(CC2(C(N)=O)CC2)CCN1S(=O)(=O)c1ccc([C@](C)(O)C(F)(F)F)cc1 | AUC [3]: 638 ng·h/mL; concentration at 2 h [4]: 29 nM; concentration at 2 h [5]: 349 nM; concentration at 2 h [6]: 503 nM; concentration at 2 h [7]: 105 nM; concentration at 2 h [8]: 2780 nM; concentration at 2 h [9]: 40.7 µM
7 | 46% |  | C[C@@H]1CN(CC(F)(F)c2cccnc2)CCN1S(=O)(=O)c1ccc(C(C)(O)C(F)(F)F)cc1 (stereo not given in full) | 
8 | 61% |  | C[C@@H]1CN(CC2(c3cccnc3)CCC2)CCN1S(=O)(=O)c1ccc(C(C)(O)C(F)(F)F)cc1 (stereo not given in full) | 
9 | 40% |  | C[C@@H]1CN(CC(F)(F)c2ccncc2)CCN1S(=O)(=O)c1ccc(C(C)(O)C(F)(F)F)cc1 (stereo not given in full) | 
10 |  | 1.8 µg/mL (≈ 4.31 µM) | C[C@@H]1CN(c2ccc([N+](=O)[O-])cc2)CCN1S(=O)(=O)c1ccc(C(C)(C)C)cc1 | 
11 | 50% |  | C[C@@H]1CN(CC2(c3cccnc3)CC2)CCN1S(=O)(=O)c1ccc(C(C)(O)C(F)(F)F)cc1 (stereo not given in full) | 
12 |  | 1 µg/mL (≈ 2.29 µM) | C[C@@H]1CN(Cc2ccnc3ccccc23)CCN1S(=O)(=O)c1ccc(C(C)(C)C)cc1 | 
13 | 80% |  | C[C@@H]1CN(CC2(c3ccncc3)CC2)CCN1S(=O)(=O)c1ccc(C(C)(O)C(F)(F)F)cc1 (stereo not given in full) | bioavailability [10]: 60%; clearance [11]: 35 mL/min/kg; pIC50 [12]: 5.77; pIC50 [13]: 6.36
14 | 54% |  | C[C@@H]1CN(CC2(c3ccncc3)CCC2)CCN1S(=O)(=O)c1ccc(C(C)(O)C(F)(F)F)cc1 (stereo not given in full) | 
15 | 28% |  | C[C@@H]1CN(CCc2ccccn2)CCN1S(=O)(=O)c1ccc(C(C)(O)C(F)(F)F)cc1 (stereo not given in full) | 
16 |  | 0.5 µg/mL (≈ 1.24 µM) | CC(C)(C)c1ccc(S(=O)(=O)N2CCN(c3ccc([N+](=O)[O-])cc3)CC2)cc1 | AUC [3]: 29.8 ng·h/mL
17 | 60% |  | C[C@@H]1CN(CC2(c3cccnc3)CCCC2)CCN1S(=O)(=O)c1ccc(C(C)(O)C(F)(F)F)cc1 (stereo not given in full) | 
18 | 43% |  | C[C@@H]1CN(CC2(c3ccncc3)CCCC2)CCN1S(=O)(=O)c1ccc(C(C)(O)C(F)(F)F)cc1 (stereo not given in full) | 
19 |  | 18.1 µg/mL (≈ 46.7 µM) | C[C@@H]1CN(Cc2ccncc2)CCN1S(=O)(=O)c1ccc(C(C)(C)C)cc1 | 
